From ChEMBL document CHEMBL3758153, “Identification of novel cyclic lipopeptides from a positional scanning combinatorial library with enhanced antibacterial and antibiofilm activities” (Eur J Med Chem, 2016)
The source made the active and inactive calls. The rule behind the calls is not given here. Where a SMILES comes first, the peptide text is derived from it. Bridges are numbered along the chain shown (N, C = ends). [ ]: non-standard residue; d: D form. The star is where a group is joined. Dodecanoyl(12-guanidino) = N=C(N)NCCCCCCCCCCCC(=O)*; d(aThr) = C[C@@H](O)[C@@H](N)C(=O)O

Experiments:
Staphylococcus aureus [1] = assay: Antibacterial activity against methicillin-resistant Staphylococcus aureus SAP0017 clinical isolate assessed as inhibition of biofilm formation at 4.8 uM after 3 days by Styo-9/propidium iodide staining based confocal laser scanning microscopy; format: functional, organism-based
BJ = assay: Cytotoxicity against human BJ cells assessed as reduction in cell viability at 150 uM after 48 to 72 hrs by Cell Titer-Glo Luminescent assay; format: cell-based
How it was run: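 BJ fibroblasts were seeded at 10,000 per well in EMEM with 10% FBS and incubated overnight at 37 °C, 5% CO2. Medium was then replaced with 2% FBS medium containing peptide (0.5–500 μM, final 1% DMSO). After 48 and 72 h, viability was read by CellTiter-Glo luminescence. Controls were 10 μM doxorubicin and 20% DMSO.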

Pseudomonas aeruginosa [2] = assay: Antibacterial activity against Pseudomonas aeruginosa PA14 assessed as inhibition of biofilm formation at 4.8 uM after 3 days by Styo-9/propidium iodide staining based confocal laser scanning microscopy; format: functional, organism-based
Acinetobacter baumannii [3] = assay: Antibacterial activity against Acinetobacter baumannii USF-1403 at 100 ug/mL; format: functional, organism-based
How it was run: (§1)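 Broth microdilution per CLSI in undiluted Müller–Hinton broth. Compounds were dissolved in DMSO and diluted to a final 1% DMSO (v/v). Plates included medium-only and no-drug growth controls, plus methicillin, vancomycin, nisin, colistin and bacitracin. Triplicate runs.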

Staphylococcus aureus [4] = assay: Antibacterial activity against methicillin-resistant Staphylococcus aureus CBD-635 at 10 ug/mL; format: functional, organism-based
How it was run: (§2)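 CLSI microbroth dilution in undiluted Müller–Hinton broth; peptides dissolved in DMSO and diluted in medium to 1% DMSO (v/v) final. Each agent tested at a fixed concentration against the ESKAPE clinical isolate. Controls: medium alone, inoculum without drug, and inoculum with methicillin, vancomycin, nisin, colistin or bacitracin. Run in triplicate.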

Staphylococcus aureus [5] = assay: Antibacterial activity against methicillin-resistant Staphylococcus aureus CBD-635 at 100 ug/mL; format: functional, organism-based; how it was run: as §2
Staphylococcus aureus [6] = assay: Antibacterial activity against methicillin-resistant Staphylococcus aureus CBD-635 at 50 ug/mL; format: functional, organism-based; how it was run: as §2
Pseudomonas aeruginosa [7] = assay: Antibacterial activity against Pseudomonas aeruginosa PA14 assessed as eradication of mature biofilm formation at 4.8 uM after 24 hrs by Styo-9/propidium iodide staining based confocal laser scanning microscopy; format: functional, organism-based
Staphylococcus aureus [8] = assay: Antibacterial activity against methicillin-resistant Staphylococcus aureus CBD-635 at 25 ug/mL; format: functional, organism-based; how it was run: as §2
[9] = Hemolytic activity in human erythrocytes at 155 uM after 1 hr; format: ADME, cell-based; conditions: erythrocyte
Enterococcus faecium [10] = assay: Antibacterial activity against vancomycin-resistant Enterococcus faecium USF-1449 at 25 ug/mL; format: functional, organism-based; how it was run: as §2
Staphylococcus aureus [11] = assay: Antibacterial activity against methicillin-resistant Staphylococcus aureus SAP0017 clinical isolate assessed as eradication of mature biofilm formation at 4.8 uM after 24 hrs by Styo-9/propidium iodide staining based confocal laser scanning microscopy; format: functional, organism-based
Enterococcus faecium [12] = assay: Antibacterial activity against vancomycin-resistant Enterococcus faecium USF-1449 at 50 ug/mL; format: functional, organism-based; how it was run: as §2
Staphylococcus aureus [13] = assay: Antibacterial activity against methicillin-resistant Staphylococcus aureus CBD-635 at 35 ug/mL; format: functional, organism-based; how it was run: as §2
Enterobacter cloacae [14] = assay: Antibacterial activity against carbapenem-resistant Enterobacter cloacae USF-1454 at 50 ug/mL; format: functional, organism-based; how it was run: as §2
Acinetobacter baumannii [15] = assay: Antibacterial activity against Acinetobacter baumannii USF-1403 at 25 ug/mL; format: functional, organism-based; how it was run: as §1
Acinetobacter baumannii [16] = assay: Antibacterial activity against Acinetobacter baumannii USF-1403 at 5 ug/mL; format: functional, organism-based; how it was run: as §1
Pseudomonas aeruginosa [17] = assay: Antibacterial activity against Pseudomonas aeruginosa USF-1423 at 10 ug/mL; format: functional, organism-based; how it was run: as §1
Enterococcus faecium [18] = assay: Antibacterial activity against vancomycin-resistant Enterococcus faecium USF-1449 at 100 ug/mL; format: functional, organism-based; how it was run: as §2
Pseudomonas aeruginosa [19] = assay: Antibacterial activity against Pseudomonas aeruginosa USF-1423 at 100 ug/mL; format: functional, organism-based; how it was run: as §1
Acinetobacter baumannii [20] = assay: Antibacterial activity against Acinetobacter baumannii USF-1403 at 10 ug/mL; format: functional, organism-based; how it was run: as §1
Pseudomonas aeruginosa [21] = assay: Antibacterial activity against Pseudomonas aeruginosa USF-1423 at 50 ug/mL; format: functional, organism-based; how it was run: as §1
Enterococcus faecium [22] = assay: Antibacterial activity against vancomycin-resistant Enterococcus faecium USF-1449 at 10 ug/mL; format: functional, organism-based; how it was run: as §2
Enterobacter cloacae [23] = assay: Antibacterial activity against carbapenem-resistant Enterobacter cloacae USF-1454 at 100 ug/mL; format: functional, organism-based; how it was run: as §2
Pseudomonas aeruginosa [24] = assay: Antibacterial activity against Pseudomonas aeruginosa USF-1423 at 5 ug/mL; format: functional, organism-based; how it was run: as §1
Enterobacter cloacae [25] = assay: Antibacterial activity against carbapenem-resistant Enterobacter cloacae USF-1454 at 25 ug/mL; format: functional, organism-based; how it was run: as §2
Pseudomonas aeruginosa [26] = assay: Antibacterial activity against Pseudomonas aeruginosa USF-1423 at 25 ug/mL; format: functional, organism-based; how it was run: as §1
Acinetobacter baumannii [27] = assay: Antibacterial activity against Acinetobacter baumannii USF-1403 at 50 ug/mL; format: functional, organism-based; how it was run: as §1
Klebsiella pneumoniae [28] = assay: Antibacterial activity against carbapenem-resistant Klebsiella pneumoniae USF-1433 at 100 ug/mL; format: functional, organism-based; how it was run: as §2
Pseudomonas aeruginosa [29] = assay: Ratio of MIC for Pseudomonas aeruginosa USF-1423 after 8 serial passages to MIC for Pseudomonas aeruginosa USF-1423 after 1st serial passage; format: functional
How it was run: (§3)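 Serial passage: exponential-phase cultures in MHB at about 10^6 CFU/mL final, started at ½ MIC of agent, incubated overnight at 37°C. An aliquot was moved each step to a 2-fold higher concentration, for 8 passages. MIC was determined at each step by broth microdilution. Vancomycin and ciprofloxacin were comparators. Three independent experiments.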

Staphylococcus aureus [30] = assay: Antibacterial activity against methicillin-resistant Staphylococcus aureus CBD-635 at 5 ug/mL; format: functional, organism-based; how it was run: as §2
Staphylococcus aureus [31] = assay: Ratio of MIC for methicillin-resistant Staphylococcus aureus CBD-635 after 8 serial passages to MIC for methicillin-resistant Staphylococcus aureus CBD-635 after 1st serial passage; format: functional; how it was run: as §3
Acinetobacter baumannii [32] = assay: Antibacterial activity against Acinetobacter baumannii USF-1403 at 35 ug/mL; format: functional, organism-based; how it was run: as §1
Klebsiella pneumoniae [33] = assay: Antibacterial activity against carbapenem-resistant Klebsiella pneumoniae USF-1433 at 50 ug/mL; format: functional, organism-based; how it was run: as §2
Enterococcus faecium [34] = assay: Antibacterial activity against vancomycin-resistant Enterococcus faecium USF-1449 at 35 ug/mL; format: functional, organism-based; how it was run: as §2
[35] = Hemolytic activity in human erythrocytes at 320 uM after 1 hr; format: ADME, cell-based; conditions: erythrocyte

Compound	Activity (Acinetobacter baumannii [3])	Activity (Staphylococcus aureus [5])	Activity (Staphylococcus aureus [6])	Activity (Staphylococcus aureus [8])	Activity (Enterococcus faecium [12])	Activity (Staphylococcus aureus [13])	Activity (Enterococcus faecium [18])	further results
CC(C)[C@@H]1NC(=O)[C@@H](C(C)C)NC(=O)[C@@H](NC(=O)CCCCCCCCCCCNC(=N)N)[C@@H](C)OC(=O)[C@@H](C)NC(=O)[C@@H](CC(N)=O)NC(=O)[C@@H]([C@@H](C)O)NC1=O ({Dodecanoyl(12-guanidino)}-T[dV]V[d(aThr)][dN][dA]; ester 1-C)	Active	Active	Active	Active	Active	–	–	inhibition (Staphylococcus aureus [1]): Active; Activity (BJ): Toxic; inhibition (Pseudomonas aeruginosa [2]): Active; Activity (Staphylococcus aureus [4]): Active; Activity (Pseudomonas aeruginosa [7]): Active; Activity [9]: Toxic; Activity (Enterococcus faecium [10]): Active; Activity (Staphylococcus aureus [11]): Active
CC(C)C[C@@H]1NC(=O)[C@@H](Cc2c[nH]c3ccccc23)NC(=O)C(NC(=O)CCCCCCCCCCCNC(=N)N)CNC(=O)[C@@H](CCCNC(=N)N)NC(=O)[C@@H](CC(N)=O)NC(=O)[C@@H](Cc2c[nH]c3ccccc23)NC1=O (stereo partly drawn)	–	Active	Active	Active	–	Active	–	–
CC[C@@H](C)[C@H]1NC(=O)[C@H](Cc2ccccc2)NC(=O)[C@@H](CC(C)C)NC(=O)C(NC(=O)CCCCCCCCCCCNC(=N)N)CNC(=O)[C@@H](CCCCN)NC(=O)[C@@H](CC(N)=O)NC1=O (stereo partly drawn)	–	Active	Active	–	–	Active	–	–
COLISTIN	Active	Active	–	–	Active	–	Active	Activity (Enterobacter cloacae [14]): Active; Activity (Acinetobacter baumannii [15]): Active; Activity (Acinetobacter baumannii [16]): Active; Activity (Pseudomonas aeruginosa [17]): Active; Activity (Pseudomonas aeruginosa [19]): Active; Activity (Acinetobacter baumannii [20]): Active; Activity (Pseudomonas aeruginosa [21]): Active; Activity (Enterococcus faecium [22]): Active; Activity (Enterobacter cloacae [23]): Active; Activity (Pseudomonas aeruginosa [24]): Active; Activity (Enterobacter cloacae [25]): Active; Activity (Pseudomonas aeruginosa [26]): Active; Activity (Enterococcus faecium [10]): Active; Activity (Acinetobacter baumannii [27]): Active; Activity (Klebsiella pneumoniae [28]): Active
CC(C)C[C@@H]1NC(=O)[C@@H](CC(C)C)NC(=O)C(NC(=O)CCCCCCCCCCCNC(=N)N)CNC(=O)[C@@H](CCCNC(=N)N)NC(=O)[C@@H](CC(N)=O)NC(=O)[C@@H](Cc2ccccc2)NC1=O (stereo partly drawn)	–	Active	Active	–	–	–	–	–
CC(C)C[C@@H]1NC(=O)[C@@H](CC(C)C)NC(=O)C(NC(=O)CCCCCCCCCCCNC(=N)N)CNC(=O)[C@@H](CCCCN)NC(=O)[C@@H](CC(N)=O)NC(=O)[C@@H](Cc2ccccc2)NC1=O (stereo partly drawn)	–	Active	Active	–	–	Active	–	–
CC[C@@H](C)[C@H]1NC(=O)[C@H](Cc2ccccc2)NC(=O)[C@@H](CC(C)C)NC(=O)C(NC(=O)CCCCCCCCCCCNC(=N)N)CNC(=O)[C@@H](CCCNC(=N)N)NC(=O)[C@@H](CC(N)=O)NC1=O (stereo partly drawn)	–	Active	Active	–	–	Active	–	–
C[C@@H](O)[C@H]1NC(=O)[C@@H](CC(N)=O)NC(=O)[C@@H](CCCNC(=N)N)NC(=O)[C@H](Cc2c[nH]c3ccccc23)NC(=O)[C@@H](Cc2c[nH]c3ccccc23)NC(=O)C(NC(=O)CCCCCCCCCCCNC(=N)N)CNC1=O (stereo partly drawn)	–	Active	Active	–	–	Active	–	–
CN[C@@H](CC(C)C)C(=O)N[C@H]1C(=O)N[C@@H](CC(N)=O)C(=O)N[C@H]2C(=O)N[C@H]3C(=O)N[C@H](C(=O)N[C@@H](C(=O)O)c4cc(O)cc(O)c4-c4cc3ccc4O)[C@H](O)c3ccc(c(Cl)c3)Oc3cc2cc(c3O[C@H]2O[C@@H](CO)[C@H](O)[C@@H](O)[C@@H]2O[C@@H]2C[C@@](C)(N)[C@@H](O)[C@@H](C)O2)Oc2ccc(cc2Cl)[C@H]1O	Active	Active	Active	Active	–	–	–	Ratio (Pseudomonas aeruginosa [29]): 64; Activity (Staphylococcus aureus [4]): Active; Activity (Staphylococcus aureus [30]): Active; Ratio (Staphylococcus aureus [31]): 64
CC[C@@H](C)[C@H]1NC(=O)[C@H](CC(C)C)NC(=O)[C@@H](CCCCN)NC(=O)C(NC(=O)CCCCCCCCCCCNC(=N)N)CNC(=O)[C@@H](CCCCN)NC(=O)[C@@H](CC(N)=O)NC1=O (stereo partly drawn)	Active	–	–	–	Active	–	Active	Activity (Acinetobacter baumannii [15]): Active; Activity (Acinetobacter baumannii [32]): Active; Activity (Acinetobacter baumannii [27]): Active
CC(C)C[C@@H]1NC(=O)[C@@H](CC(C)C)NC(=O)C(NC(=O)CCCCCCCCCCCNC(=N)N)CNC(=O)[C@@H](CCCNC(=N)N)NC(=O)[C@@H](CC(N)=O)NC(=O)[C@@H](CCCCN)NC1=O (stereo partly drawn)	Active	Active	Active	–	Active	Active	Active	Activity (Acinetobacter baumannii [15]): Active; Activity (Acinetobacter baumannii [32]): Active; Activity (Klebsiella pneumoniae [33]): Active; Activity (Enterococcus faecium [34]): Active; Activity (Acinetobacter baumannii [27]): Active; Activity (Klebsiella pneumoniae [28]): Active
O=C(O)c1cn(C2CC2)c2cc(N3CCNCC3)c(F)cc2c1=O [CIPROFLOXACIN]	–	–	–	–	–	–	–	Ratio (Pseudomonas aeruginosa [29]): 64; Ratio (Staphylococcus aureus [31]): 64
CC(C)[C@@H]1NC(=O)[C@@H](C(C)C)NC(=O)C(NC(=O)CCCCCCCCCCCNC(=N)N)CNC(=O)[C@@H](C)NC(=O)[C@@H](CC(N)=O)NC(=O)[C@@H]([C@@H](C)O)NC1=O (stereo partly drawn)	Active	Active	–	Active	Active	–	Active	inhibition (Staphylococcus aureus [1]): Active; inhibition (Pseudomonas aeruginosa [2]): Active; Activity [35]: Non-toxic; inhibition (Pseudomonas aeruginosa [7]): inactive; inhibition (Staphylococcus aureus [11]): inactive
